Test results published in ChEMBL document CHEMBL1141765, “Alkaloids from Alangium javanicum and Alangium grisolleoides that mediate Cu2+-dependent DNA strand scission” (J Nat Prod, 2005).
Values joined by “and” are separate entries in the source; they are usually repeats but may differ in a detail not shown here. Equal entries are not always repeated.

Key:
Escherichia coli [1] = test: Induction of DNA strand scission activity against Escherichia coli pBR322 assessed as form 2 DNA levels at 10 uM after 60 mins by electrophoresis in presence of 20 uM Cu2+; type: functional
How it was run: (§1)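 Supercoiled pBR322 plasmid DNA (500 ng) was incubated with compound, with or without 20 µM Cu2+, in 10 mM Tris-HCl, pH 8.0. Compound came from DMSO, final DMSO ≤5%. Incubation was 37 °C for 60 min. Blank (DNA only) and Cu2+-only controls were included. Samples were run on 1.0% agarose gels with ethidium bromide in TBE, pH 8.3. Form I→Form II conversion was quantified by gel densitometry.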

Escherichia coli [2] = test: Induction of DNA strand scission activity against Escherichia coli pBR322 assessed as form 2 DNA levels at 200 uM after 60 mins by electrophoresis in presence of 20 uM Cu2+; type: functional; how it was run: as §1
Escherichia coli [3] = test: Induction of DNA strand scission activity against Escherichia coli pBR322 assessed as form 2 DNA levels at 500 uM after 60 mins by electrophoresis in presence of 20 uM Cu2+; type: functional; how it was run: as §1
Escherichia coli [4] = test: Induction of DNA strand scission activity against Escherichia coli pBR322 assessed as form 2 DNA levels at 100 uM after 60 mins by electrophoresis in presence of 20 uM Cu2+; type: functional; how it was run: as §1
Escherichia coli [5] = test: Induction of DNA strand scission activity against Escherichia coli pBR322 assessed as form 2 DNA levels at 500 uM after 60 mins by electrophoresis in absence of 20 uM Cu2+; type: functional; how it was run: as §1
Escherichia coli [6] = test: Induction of DNA strand scission activity against Escherichia coli pBR322 assessed as form 2 DNA levels at 50 uM after 60 mins by electrophoresis in presence of 20 uM Cu2+; type: functional; how it was run: as §1
Escherichia coli [7] = test: Induction of DNA strand scission activity against Escherichia coli pSP64 assessed as form 2 DNA levels at 200 uM after 2 hrs by electrophoresis in presence of equimolar amount of Cu2+
Escherichia coli [8] = test: Induction of DNA strand scission activity against Escherichia coli pSP64 assessed as form 2 DNA levels at 10 uM after 2 hrs by electrophoresis in presence of equimolar amount of Cu2+
Escherichia coli [9] = test: Induction of DNA strand scission activity against Escherichia coli pSP64 assessed as form 2 DNA levels at 100 uM after 2 hrs by electrophoresis in presence of equimolar amount of Cu2+
Escherichia coli [10] = test: Induction of DNA strand scission activity against Escherichia coli pBR322 assessed as form 2 DNA levels at 25 uM after 60 mins by electrophoresis in presence of 20 uM Cu2+; type: functional; how it was run: as §1
Escherichia coli [11] = test: Induction of DNA strand scission activity against Escherichia coli pBR322 assessed as form 2 DNA levels at 200 uM after 60 mins by electrophoresis in absence of 20 uM Cu2+; type: functional; how it was run: as §1

| SMILES | Activity (Escherichia coli [1]) [%] | Activity (Escherichia coli [2]) [%] | Activity (Escherichia coli [3]) [%] | Activity (Escherichia coli [4]) [%] | Activity (Escherichia coli [5]) [%] | Activity (Escherichia coli [6]) [%] | Activity (Escherichia coli [7]) | Activity (Escherichia coli [8]) [%] | Activity (Escherichia coli [9]) | Activity (Escherichia coli [10]) [%] | Activity (Escherichia coli [11]) [%] |
| --- | --- | --- | --- | --- | --- | --- | --- | --- | --- | --- | --- |
| C=C[C@H]1[C@H](O[C@@H]2O[C@H](CO)[C@@H](O)[C@H](O)[C@H]2O)OC=C2C(=O)N3CCc4cc(OC)c(O)cc4[C@H]3C[C@H]21 | 14 | 30 | 42 | 25 | 3 | 18 |  |  |  |  |  |
| C=C[C@H]1[C@H](O[C@@H]2O[C@H](CO)[C@@H](O)[C@H](O)[C@H]2O)OC=C2C(=O)N3CC[C@]4(C(=O)Nc5ccccc54)[C@H]3C[C@H]21 |  |  |  |  |  |  | 7% | 0 | 5% |  |  |
| C=C[C@H]1[C@H](O[C@@H]2O[C@H](CO)[C@@H](O)[C@H](O)[C@H]2O)OC=C2C(=O)N3CC[C@@]4(C(=O)Nc5ccccc54)[C@H]3C[C@H]21 | 10 | 58 |  | 29 |  | 20 | 43% and 35% | 0 | 28% and 16% | 16 | 3 |
